Drawing on ChEMBL document CHEMBL1681736, “Towards more specific O6-methylguanine-DNA methyltransferase (MGMT) inactivators” (Bioorg Med Chem, 2011), this text covers solubility and IC50 for 9 molecules.

Data set [1] in a line: Solubility of the compound in phosphate buffer. The format is physicochemical. Summed up: (§1)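 Solubility was assessed while setting up thermal denaturation experiments with salmon sperm DNA (68% A–T base-pair content). Each buffer (phosphate, MES, Tris) was tried alone and also mixed with DMSO or ethanol.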
Data set [2] in a line: Solubility of the compound in Tris buffer. The format is physicochemical. Summed up: as §1
Data set [3] in a line: Solubility of the compound in MES buffer. Format: physicochemical. Summed up: as §1
Data set [4] deals with T1, Methylated-DNA--protein-cysteine methyltransferase (Homo sapiens, UniProt P16455).
T1 sequence (P16455 whole entry): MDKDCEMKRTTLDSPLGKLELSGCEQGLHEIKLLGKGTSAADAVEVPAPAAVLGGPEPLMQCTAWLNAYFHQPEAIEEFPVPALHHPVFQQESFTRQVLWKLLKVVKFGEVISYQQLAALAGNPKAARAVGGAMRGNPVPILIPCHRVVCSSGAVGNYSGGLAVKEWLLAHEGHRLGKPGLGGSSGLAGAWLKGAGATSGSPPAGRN
The data set is described as follows: Inactivation of human O-6-methylguanine-DNA methyltransferase assessed as [3H]methylated protein formation by liquid scintillation counting in presence of [3H]methylated calf thymus DNA.

For the molecule `Nc1ccc(Cc2ccc(Nc3nc(N)nc(OCc4cc(Br)cs4)c3[N+](=O)[O-])cc2)cc1`, the solubility entry in data set [1], in data set [2] and in data set [3] was “Insoluble” in each case.

On to `Nc1ccc(Nc2ccc(Nc3nc(N)nc(OCc4cc(Br)cs4)c3[N+](=O)[O-])cc2)cc1`, for which the solubility result in data set [1], in data set [2] and in data set [3] was “Insoluble” in each case.

With `Nc1ccc(Oc2ccc(Nc3nc(N)nc(OCc4cc(Br)cs4)c3[N+](=O)[O-])cc2)cc1`, the solubility entry in data set [1], in data set [2] and in data set [3] was “Insoluble” in each case.

Regarding `Nc1ccc(C(=O)c2ccc(Nc3nc(N)nc(OCc4cc(Br)cs4)c3[N+](=O)[O-])cc2)cc1`, the solubility result in data set [1], in data set [2] and in data set [3] was “Insoluble” throughout.

As to `Nc1ccc(Cc2ccc(Nc3nc(N)nc(OCc4ccccc4)c3[N+](=O)[O-])cc2)cc1`, the solubility entry in data set [1], in data set [2] and in data set [3] was “Insoluble” each time.

As to `Nc1ccc(Nc2ccc(Nc3nc(N)nc(OCc4ccccc4)c3[N+](=O)[O-])cc2)cc1`, the solubility result in data set [1], in data set [2] and in data set [3] was “Insoluble” in each case.

With `Nc1ccc(Oc2ccc(Nc3nc(N)nc(OCc4ccccc4)c3[N+](=O)[O-])cc2)cc1`, the IC50 (commonly the concentration that gives 50% inhibition) in data set [4] is > 600 µM. Also, the solubility entry in data set [1], in data set [2] and in data set [3] was “Insoluble” in each case.

As for `Nc1ccc(C(=O)c2ccc(Nc3nc(N)nc(OCc4ccccc4)c3[N+](=O)[O-])cc2)cc1`, in data set [4], the half-inhibitory concentration (IC50) was > 600 µM. Besides, the solubility entry in data set [1], in data set [2] and in data set [3] was “Insoluble” each time.

For `Nc1nc(OCc2cc(Br)cs2)c2[nH]cnc2n1` [LOMEGUATRIB], the IC50 in data set [4] was 0.003 µM.
